Tests used:
[1] = Stability of the compound in MeOH at 23 degC after 5 days in presence of NaHCO3; assay type: physicochemical; conditions: 120 h
[2] = Stability of the compound in DMF/H2O at 23 degC after 5 days in presence of NaHCO3; assay type: physicochemical; conditions: 120 h
[3] = Stability of the compound in THF at 23 degC after 5 days in presence of NaHCO3; assay type: physicochemical; conditions: 120 h
[4] = Half life of the compound in HCl/EtOAc at 23 degC; assay type: physicochemical
L1210 = test: Cytotoxicity against mouse L1210 cells assessed as growth inhibition after 72 hrs by phosphatase assay; assay type: functional, cell-based; conditions: Mus musculus, L1210, 72 h
Outline: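 L1210 mouse leukemia cells were seeded at 30,000 cells/mL in DMEM with 10% FBS and grown 24 h at 37 °C, 5% CO2. DMSO dilutions were then added at six concentrations between 0–100 or 0–1000 nM, in duplicate, for 72 h. Read-out: phosphatase substrate in 0.1 M NaOAc pH 5.5 with 0.1% Triton X-100, 5 min at 37 °C, stopped with NaOH, A405. IC50 is the average of ≥4 determinations.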

[5] = Stability of the compound in THF at 254 nM under non basic condition in presence of BnSH; assay type: physicochemical; conditions: 0.254 µM
[6] = Stability of the compound in THF at 254 nM under non basic condition in presence of BnNH2; assay type: physicochemical; conditions: 0.254 µM
[7] = Drug degradation in MeOH at 254 nM after 72 hrs by LC-MS analysis in presence of NaHCO3 and BnNH2; assay type: physicochemical; conditions: MeOH with NaHCO3 and BnNH2; read-out: Drug degradation
[8] = Drug degradation in MeOH at 254 nM after 72 hrs by LC-MS analysis in presence of NaHCO3 and BnSH; assay type: physicochemical; conditions: MeOH with NaHCO3 and BnSH; read-out: Drug degradation
[9] = Drug degradation in THF at 254 nM after 72 hrs by LC-MS analysis in presence of NaHCO3 and BnNH2; assay type: physicochemical; conditions: THF with NaHCO3 and BnNH2; read-out: Drug degradation
[10] = Drug degradation in MeOH at 254 nM after 48 hrs by LC-MS analysis in presence of NaHCO3 and BnNH2; assay type: physicochemical; conditions: MeOH with NaHCO3 and BnNH2; read-out: Drug degradation
[11] = Drug degradation in THF at 254 nM after 72 hrs by LC-MS analysis in presence of NaHCO3 and BnSH; assay type: physicochemical; conditions: THF with NaHCO3 and BnSH; read-out: Drug degradation
[12] = Drug degradation in MeOH at 254 nM after 48 hrs by LC-MS analysis in presence of NaHCO3 and BnSH; assay type: physicochemical; conditions: MeOH with NaHCO3 and BnSH; read-out: Drug degradation
[13] = Drug degradation in THF at 254 nM after 48 hrs by LC-MS analysis in presence of NaHCO3 and BnNH2; assay type: physicochemical; conditions: THF with NaHCO3 and BnNH2; read-out: Drug degradation
[14] = Drug degradation in MeOH at 254 nM after 24 hrs by LC-MS analysis in presence of NaHCO3 and BnNH2; assay type: physicochemical; conditions: MeOH with NaHCO3 and BnNH2; read-out: Drug degradation
[15] = Drug degradation in THF at 254 nM after 48 hrs by LC-MS analysis in presence of NaHCO3 and BnSH; assay type: physicochemical; conditions: THF with NaHCO3 and BnSH; read-out: Drug degradation
[16] = Drug degradation in THF at 254 nM after 24 hrs by LC-MS analysis in presence of NaHCO3 and BnSH; assay type: physicochemical; conditions: THF with NaHCO3 and BnSH; read-out: Drug degradation
[17] = Drug degradation in MeOH at 254 nM after 24 hrs by LC-MS analysis in presence of NaHCO3 and BnSH; assay type: physicochemical; conditions: MeOH with NaHCO3 and BnSH; read-out: Drug degradation
[18] = Drug degradation in THF at 254 nM after 24 hrs by LC-MS analysis in presence of NaHCO3 and BnNH2; assay type: physicochemical; conditions: THF with NaHCO3 and BnNH2; read-out: Drug degradation
[19] = Stability of the compound in MeOH at 254 nM after 2 hrs by LC-MS analysis in presence of NaHCO3 and BnNH2; assay type: physicochemical; conditions: 0.254 µM
[20] = Drug degradation in MeOH at 254 nM after 2 hrs by LC-MS analysis in presence of NaHCO3 and BnSH; assay type: physicochemical; conditions: MeOH with NaHCO3 and BnSH; read-out: Drug degradation
[21] = Drug degradation in THF at 254 nM after 2 hrs by LC-MS analysis in presence of NaHCO3 and BnNH2; assay type: physicochemical; conditions: THF with NaHCO3 and BnNH2; read-out: Drug degradation
[22] = Drug degradation in THF at 254 nM after 2 hrs by LC-MS analysis in presence of NaHCO3 and BnSH; assay type: physicochemical; conditions: THF with NaHCO3 and BnSH; read-out: Drug degradation
[23] = Half life of the compound in MeOH at 23 degC in presence of NaHCO3; assay type: physicochemical; conditions: MeOH with NaHCO3

CN1Oc2cc3c(c4cccc(c24)C1=O)[C@H](CCl)CN3C(=O)OC(C)(C)C
Stability [1]: Stable
Stability [2]: Stable
Stability [3]: Stable
half-life [4]: 24 h
IC50 (L1210): 850 nM

CC(C)(C)OC(=O)N1C[C@@H](CCl)c2c1cc1c3c(cccc23)C(=O)NO1
Stability [5]: Stable
Stability [6]: Stable
degraded at 72 h, 0.254 µM [7]: 16%
degraded at 72 h, 0.254 µM [8]: 83%
degraded at 72 h, 0.254 µM [9]: 3%
degraded at 48 h, 0.254 µM [10]: 15%
degraded at 72 h, 0.254 µM [11]: 46%
degraded at 48 h, 0.254 µM [12]: 75%
degraded at 48 h, 0.254 µM [13]: 4%
degraded at 24 h, 0.254 µM [14]: 9%
degraded at 48 h, 0.254 µM [15]: 39%
degraded at 24 h, 0.254 µM [16]: 33%
degraded at 24 h, 0.254 µM [17]: 58%
degraded at 24 h, 0.254 µM [18]: 3%
Stability [19]: Stable
degraded at 2 h, 0.254 µM [20]: 33%
degraded at 2 h [21]: 2%
degraded at 2 h, 0.254 µM [22]: 28%
half-life [23]: 70 h
half-life [4]: 2 h
IC50 (L1210): 650 nM

Source: ChEMBL document CHEMBL2346555, “Efficacious cyclic N-acyl O-amino phenol duocarmycin prodrugs” (J Med Chem, 2013)
